Assay results taken from ChEMBL document CHEMBL1123716, “Synthesis and tumor uptake of 5-halo-1-(2'-fluoro-2'-deoxy-beta-D-ribofuranosyl)[2-14C]uracils” (J Med Chem, 1987).
“And” between values parts separate entries of the source, which are not always exact repeats. Identical values can stand only once.

How the values were obtained:
Mus musculus [1] = assay: Tissue distribution in BDF1 female mice bearing an implanted lewis lung tumor after intravenous injection in lung at 0.25 h.; type: ADME, organism-based; conditions: in vivo
Method in brief: (§1)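 Female BDF₁ mice (18–20 g) carrying transplanted Lewis lung tumor received 23–193 kBq of the [2-¹⁴C]-labeled nucleoside in normal saline via tail vein. The compound was stored as a dry film and reconstituted just before use. Animals were killed at set times, and tissue ¹⁴C was measured by combustion and liquid scintillation. Values are mean ± SD % injected dose per gram of wet tissue, n = 6.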

Mus musculus [2] = assay: Tissue distribution in BDF1 female mice bearing an implanted lewis lung tumor after intravenous injection in lung at 24 h.; type: ADME, organism-based; conditions: in vivo; method in brief: as §1
Mus musculus [3] = assay: Tissue distribution in BDF1 female mice bearing an implanted lewis lung tumor after intravenous injection in lung at 4 h; type: ADME, organism-based; conditions: in vivo; method in brief: as §1
Mus musculus [4] = assay: Tissue distribution in BDF1 female mice bearing an implanted lewis lung tumor after intravenous injection in muscle at 0.5 h.; type: ADME, organism-based; conditions: in vivo; method in brief: as §1
Mus musculus [5] = assay: Tissue distribution in BDF1 female mice bearing an implanted lewis lung tumor after intravenous injection in muscle at 2 h.; type: ADME, organism-based; conditions: in vivo; method in brief: as §1
Mus musculus [6] = assay: Tissue distribution in BDF1 female mice bearing an implanted lewis lung tumor after intravenous injection in muscle at 24 h.; type: ADME, organism-based; conditions: in vivo; method in brief: as §1
Mus musculus [7] = assay: Tissue distribution in BDF1 female mice bearing an implanted lewis lung tumor after intravenous injection in muscle at 4 h.; type: ADME, organism-based; conditions: in vivo; method in brief: as §1
Mus musculus [8] = assay: Tissue distribution in BDF1 female mice bearing an implanted lewis lung tumor after intravenous injection in skin at 0.25 h; type: ADME, organism-based, Skin of body; conditions: in vivo; method in brief: as §1
Mus musculus [9] = assay: Tissue distribution in BDF1 female mice bearing an implanted lewis lung tumor after intravenous injection in skin at 2 h.; type: ADME, organism-based, Skin of body; conditions: in vivo; method in brief: as §1
Mus musculus [10] = assay: Tissue distribution in BDF1 female mice bearing an implanted lewis lung tumor after intravenous injection in skin at 4 h.; type: ADME, organism-based, Skin of body; conditions: in vivo; method in brief: as §1
Mus musculus [11] = assay: Tissue distribution in BDF1 female mice bearing an implanted lewis lung tumor after intravenous injection in spleen at 0.25 h; type: ADME, organism-based; conditions: in vivo; method in brief: as §1
Mus musculus [12] = assay: Tissue distribution in BDF1 female mice bearing an implanted lewis lung tumor after intravenous injection in bone at 4 h.; type: ADME, organism-based; conditions: in vivo
Method in brief: (§2)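 Female BDF1 mice (18–20 g) with implanted Lewis lung tumor received the 2-14C compound by tail vein, 23–193 kBq in normal saline, reconstituted from a dry film just before use. Animals were killed at set times and tissues taken for 14C counting by combustion and liquid scintillation. Values are percent injected dose per gram wet tissue, mean ± standard deviation, six animals.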

Mus musculus [13] = assay: Tissue distribution in BDF1 female mice bearing an implanted lewis lung tumor after intravenous injection in bone at 8 h.; type: ADME, organism-based; conditions: in vivo; method in brief: as §2
Mus musculus [14] = assay: Tissue distribution in BDF1 female mice bearing an implanted lewis lung tumor after intravenous injection in git(Section of intestine) at 0.5 h.; type: ADME, organism-based; conditions: in vivo; method in brief: as §2
Mus musculus [15] = assay: Tissue distribution in BDF1 female mice bearing an implanted lewis lung tumor after intravenous injection in git(Section of intestine) at 1 h.; type: ADME, organism-based; conditions: in vivo; method in brief: as §2
Mus musculus [16] = assay: Tissue distribution in BDF1 female mice bearing an implanted lewis lung tumor after intravenous injection in git(Section of intestine) at 2 h.; type: ADME, organism-based; conditions: in vivo; method in brief: as §2
Mus musculus [17] = assay: Tissue distribution in BDF1 female mice bearing an implanted lewis lung tumor after intravenous injection in git(Section of intestine) at 24 h.; type: ADME, organism-based; conditions: in vivo; method in brief: as §2
Mus musculus [18] = assay: Tissue distribution in BDF1 female mice bearing an implanted lewis lung tumor after intravenous injection in heart at 0.25 h.; type: ADME, organism-based; conditions: in vivo; method in brief: as §2
Mus musculus [19] = assay: Tissue distribution in BDF1 female mice bearing an implanted lewis lung tumor after intravenous injection in kidney at 1 h.; type: ADME, organism-based; conditions: in vivo; method in brief: as §2
Mus musculus [20] = assay: Tissue distribution in BDF1 female mice bearing an implanted lewis lung tumor after intravenous injection in kidney at 24 h.; type: ADME, organism-based; conditions: in vivo; method in brief: as §1
Mus musculus [21] = assay: Tissue distribution in BDF1 female mice bearing an implanted lewis lung tumor after intravenous injection in kidney at 8 h.; type: ADME, organism-based; conditions: in vivo; method in brief: as §1
Mus musculus [22] = assay: Tissue distribution in BDF1 female mice bearing an implanted lewis lung tumor after intravenous injection in liver at 0.25 h.; type: ADME, organism-based; conditions: in vivo; method in brief: as §1
Mus musculus [23] = assay: Tissue distribution in BDF1 female mice bearing an implanted lewis lung tumor after intravenous injection in liver at 1 h.; type: ADME, organism-based; conditions: in vivo; method in brief: as §1
Mus musculus [24] = assay: Tissue distribution in BDF1 female mice bearing an implanted lewis lung tumor after intravenous injection in liver at 2 h.; type: ADME, organism-based; conditions: in vivo; method in brief: as §1
Mus musculus [25] = assay: Tissue distribution in BDF1 female mice bearing an implanted lewis lung tumor after intravenous injection in liver at 4 h.; type: ADME, organism-based; conditions: in vivo; method in brief: as §1
Mus musculus [26] = assay: Tissue distribution in BDF1 female mice bearing an implanted lewis lung tumor after intravenous injection in liver at 8 h.; type: ADME, organism-based; conditions: in vivo; method in brief: as §1
Mus musculus [27] = assay: Tissue distribution in BDF1 female mice bearing an implanted lewis lung tumor after intravenous injection in blood at 2 h.; type: ADME, organism-based; conditions: in vivo; method in brief: as §2
Mus musculus [28] = assay: Tissue distribution in BDF1 female mice bearing an implanted lewis lung tumor after intravenous injection in spleen at 4 h.; type: ADME, organism-based; conditions: in vivo; method in brief: as §1
Mus musculus [29] = assay: Tissue distribution in BDF1 female mice bearing an implanted lewis lung tumor after intravenous injection in stomach at 2 h.; type: ADME, organism-based; conditions: in vivo; method in brief: as §1
Mus musculus [30] = assay: Tissue distribution in BDF1 female mice bearing an implanted lewis lung tumor after intravenous injection in tumor at 0.5 h.; type: ADME, organism-based; conditions: in vivo
Method in brief: (§3)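 Female BDF1 mice (18–20 g) carrying a transplanted Lewis lung tumor were given 23–193 kBq of the [2-14C]-labelled nucleoside in normal saline by tail vein. Animals were killed at set times. Tissue 14C was counted by liquid scintillation, after combustion or directly. Values are percent of injected dose per gram wet tissue, as mean ± standard deviation of six animals.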

Mus musculus [31] = assay: Tissue distribution in BDF1 female mice bearing an implanted lewis lung tumor after intravenous injection in tumor at 4 h.; type: ADME, organism-based; conditions: in vivo; method in brief: as §3
Mus musculus [32] = assay: Tissue distribution in BDF1 female mice bearing an implanted lewis lung tumor after intravenous injection in tumor at 8 h.; type: ADME, organism-based; conditions: in vivo; method in brief: as §3
Mus musculus [33] = assay: Tissue distribution in BDF1 female mice bearing an implanted lewis lung tumor after intravenous injection in kidney at 0.5 h.; type: ADME, organism-based; conditions: in vivo; method in brief: as §2
Mus musculus [34] = assay: Tissue distribution in BDF1 female mice bearing an implanted lewis lung tumor after intravenous injection in muscle at 0.25 h.; type: ADME, organism-based; conditions: in vivo; method in brief: as §1
Mus musculus [35] = assay: Tissue distribution in BDF1 female mice bearing an implanted lewis lung tumor after intravenous injection in skin at 0.25 h.; type: ADME, organism-based, Skin of body; conditions: in vivo; method in brief: as §1
Mus musculus [36] = assay: Tissue distribution in BDF1 female mice bearing an implanted lewis lung tumor after intravenous injection in spleen at 0.25 h.; type: ADME, organism-based; conditions: in vivo; method in brief: as §1
Mus musculus [37] = assay: Tissue distribution in BDF1 female mice bearing an implanted lewis lung tumor after intravenous injection in bone at 0.25 h.; type: ADME, organism-based; conditions: in vivo; method in brief: as §2
Mus musculus [38] = assay: Radioactive constituent of 5-fluorouracil in urine at 0.5 hr time interval after intravenous injection into BDF1 female mice bearing lewis lung tumor; type: ADME, organism-based; conditions: in vivo
Method in brief: (§4)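 Radiolabeled nucleoside given in normal saline by tail vein, 23–193 kBq per mouse, to female BDF1 mice (18–20 g) carrying transplanted Lewis lung tumor. Urine was collected when the animals were killed. Components were identified by reverse-phase HPLC with UV at 256 nm on urine spiked with reference compounds, matched to liquid scintillation counts of the eluate. Each is reported as a percent of total urine radioactivity.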

Mus musculus [39] = assay: Radioactive constituent of other in urine at 8 hr time interval after intravenous injection into BDF1 female mice bearing lewis lung tumor; type: ADME, organism-based; conditions: in vivo; method in brief: as §4
Mus musculus [40] = assay: Radioactive constituent in urine at 2 hr time interval after intravenous injection into BDF1 female mice bearing lewis lung tumor; type: ADME, organism-based; conditions: in vivo; method in brief: as §4
[41] = Total urine activity excreted at 2 hr was estimated from the measurement of loss of tissue activity; type: ADME, tissue-based
[42] = Total urine activity excreted at 4 hr was estimated from the measurement of loss of tissue activity; type: ADME, tissue-based

O=c1[nH]c(=O)n([C@H]2O[C@@H](CO)[C@H](O)[C@H]2F)cc1Cl
Tissue distribution (Mus musculus [1]): 2.73
Tissue distribution (Mus musculus [2]): 0.01
Tissue distribution (Mus musculus [3]): 0.06
Tissue distribution (Mus musculus [4]): 0.78
Tissue distribution (Mus musculus [5]): 0.15
Tissue distribution (Mus musculus [6]): 0.01
Tissue distribution (Mus musculus [7]): 0.05
Tissue distribution (Mus musculus [8]): 2.24
Tissue distribution (Mus musculus [9]): 0.13
Tissue distribution (Mus musculus [10]): 0.04
Tissue distribution (Mus musculus [11]): 2.12
Tissue distribution (Mus musculus [12]): 0.04
Tissue distribution (Mus musculus [13]): 0.02
Tissue distribution (Mus musculus [14]): 1.02
Tissue distribution (Mus musculus [15]): 0.38
Tissue distribution (Mus musculus [16]): 0.17
Tissue distribution (Mus musculus [17]): 0.02
Tissue distribution (Mus musculus [18]): 3.07
Tissue distribution (Mus musculus [19]): 7.28
Tissue distribution (Mus musculus [20]): 0.03
Tissue distribution (Mus musculus [21]): 0.09
Tissue distribution (Mus musculus [22]): 2.39
Tissue distribution (Mus musculus [23]): 0.47 and 0.6
Tissue distribution (Mus musculus [24]): 0.15
Tissue distribution (Mus musculus [25]): 0.05
Tissue distribution (Mus musculus [26]): 0.03
Tissue distribution (Mus musculus [27]): 0.18
Tissue distribution (Mus musculus [28]): 0.17
Tissue distribution (Mus musculus [29]): 0.31
Tissue distribution (Mus musculus [30]): 1.82
Tissue distribution (Mus musculus [31]): 0.23
Tissue distribution (Mus musculus [32]): 0.07
Tissue distribution (Mus musculus [33]): 23.2

O=c1[nH]c(=O)n([C@H]2O[C@@H](CO)[C@H](O)[C@H]2F)cc1F
Tissue distribution (Mus musculus [1]): 3.37
Tissue distribution (Mus musculus [2]): 0.005
Tissue distribution (Mus musculus [3]): 0.02
Tissue distribution (Mus musculus [34]): 2.48
Tissue distribution (Mus musculus [4]): 1.06
Tissue distribution (Mus musculus [5]): 0.06
Tissue distribution (Mus musculus [6]): 0.004
Tissue distribution (Mus musculus [7]): 0.02
Tissue distribution (Mus musculus [35]): 3.3
Tissue distribution (Mus musculus [10]): 0.11
Tissue distribution (Mus musculus [36]): 8.72
Tissue distribution (Mus musculus [12]): 0.07
Tissue distribution (Mus musculus [13]): 0.03
Tissue distribution (Mus musculus [14]): 1.59
Tissue distribution (Mus musculus [15]): 0.71
Tissue distribution (Mus musculus [16]): 0.11
Tissue distribution (Mus musculus [17]): 0.01
Tissue distribution (Mus musculus [37]): 1.69
Tissue distribution (Mus musculus [18]): 3.8
Tissue distribution (Mus musculus [19]): 8.21
Tissue distribution (Mus musculus [20]): 0.01
Tissue distribution (Mus musculus [21]): 0.02
Tissue distribution (Mus musculus [22]): 3.37
Tissue distribution (Mus musculus [23]): 0.53
Tissue distribution (Mus musculus [24]): 0.08
Tissue distribution (Mus musculus [25]): 0.02
Tissue distribution (Mus musculus [26]): 0.01
Tissue distribution (Mus musculus [27]): 0.06
Tissue distribution (Mus musculus [28]): 0.18
Total radioactivity (Mus musculus [38]): 2.1%
Tissue distribution (Mus musculus [29]): 0.07
Tissue distribution (Mus musculus [30]): 3.88
Tissue distribution (Mus musculus [31]): 0.16
Tissue distribution (Mus musculus [32]): 0.05
Total radioactivity (Mus musculus [39]): 38.6%
Total radioactivity (Mus musculus [40]): 88.5%
Total urine activity [41]: 30%
Total urine activity [42]: 0.8%
Tissue distribution (Mus musculus [33]): 21.9
